Source: ChEMBL document CHEMBL1143625, “Bisphosphonate inhibitors of Toxoplasma gondi growth: in vitro, QSAR, and in vivo investigations” (J Med Chem, 2005)

test system: not listed separately; assay: Therapeutic index (TI) value as ratio of lethal dose (LD50) to the inhibitory concentration (IC50); format: cell-based; settings: human, KB cells; read-out: TI

Point of comparison: `CCCCCCC(O)(P(=O)(O)O)P(=O)(O)O`, selectivity ratio 4.23. Against it:
- O=P(O)(O)C(NC1CCCC1)P(=O)(O)O [(CYCLOPENTYLAMINO)METHYLENEDIPHOSPHONIC ACID] — higher, 9.19
- CCCCCCCCCCC(O)(P(=O)(O)O)P(=O)(O)O — higher, > 2950
- O=P(O)(O)C(Nc1cccnc1)P(=O)(O)O — higher, 18.6
- O=P(O)(O)C(N(C1CCCCC1)C1CCCCC1)P(=O)(O)O [(DICYCLOHEXYLAMINO)METHYLENEDIPHOSPHONIC ACID] — higher, > 20.1
- O=P(O)(O)C(O)(CC1=NC=NC1)P(=O)(O)O — higher, 6.12
- O=P(O)(O)C(O)(Cc1cccnc1)P(=O)(O)O [RISEDRONIC ACID] — higher, 106
- CCCCCCCC(O)(P(=O)(O)O)P(=O)(O)O — higher, 21.9
- CCCCCN(C)CCC(O)(P(=O)(O)O)P(=O)(O)O [IBANDRONIC ACID] — lower, 0.19
- O=P(O)(O)C(NC1CCC1)P(=O)(O)O [(CYCLOBUTYLAMINO)METHYLENEDIPHOSPHONIC ACID] — lower, 2.15

test system: HFF; assay: Inhibitory concentration against the growth of Toxoplasma gondii overexpressing FPPS enzyme in human foreskin fibroblast monolayer cells; (control = 0.29 uM); format: functional, cell-based; settings: not given
In short: (§1)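 FPPS-overexpressing T. gondii line: 2F clone tachyzoites (beta-galactosidase) electroporated with 50 µg ptubTgFPPS-FLAG/sagCAT. Stable lines were selected with 20 µM chloramphenicol and cloned by limiting dilution, giving 4-5-fold more FPPS by Western blot. Assay: compounds serially diluted in medium on confluent HFF; 10^4 tachyzoites/mL (filtered 3 µm, needle-passed); 48 h at 37 °C. Lysis, then CPRG read at 570 nm; IC50 from rectangular hyperbolic fit of % inhibition.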

Work on `O=C1C(O)=C([C@H]2CC[C@H](c3ccc(Cl)cc3)CC2)C(=O)c2ccccc21` [ATOVAQUONE] yielded an IC50 of 0.28 µM.

test system: HFF; assay: Inhibitory concentration against the growth of Toxoplasma gondii overexpressing FPPS enzyme in human foreskin fibroblast monolayer cells; (control = 2.2 uM, experiment 1); format: functional, cell-based; settings: not given; in short: as §1

`CCCCCCCCC(O)(P(=O)(O)O)P(=O)(O)O` gave an IC50 of 3.3 µM.

test system: HFF; assay: Inhibitory concentration against the growth of Toxoplasma gondii overexpressing FPPS enzyme in human foreskin fibroblast monolayer cells; (control = 2.4 uM, experiment 3); format: functional, cell-based; settings: not given; in short: as §1

`CCCCCCCCC(O)(P(=O)(O)O)P(=O)(O)O` gave an IC50 of 5.8 µM.

test system: HFF; assay: Inhibitory concentration against the growth of Toxoplasma gondii overexpressing FPPS enzyme in human foreskin fibroblast monolayer cells; (control = 2.5 uM, experiment 2); format: functional, cell-based; settings: not given; in short: as §1

For `CCCCCCCCC(O)(P(=O)(O)O)P(=O)(O)O`, the IC50 was 5.8 µM.

test system: HFF; assay: Inhibitory concentration against the growth of Toxoplasma gondii overexpressing FPPS enzyme in human foreskin fibroblast monolayer cells; (control = 0.12 uM, experiment 1); format: functional, cell-based; settings: not given; in short: as §1

With `CCCCCCCCCCC(O)(P(=O)(O)O)P(=O)(O)O` the IC50 was 1.1 µM.

test system: HFF; assay: Inhibitory concentration against the growth of Toxoplasma gondii overexpressing FPPS enzyme in human foreskin fibroblast monolayer cells; (control = 0.28 uM, experiment 3); format: functional, cell-based; settings: not given; in short: as §1

`CCCCCCCCCCC(O)(P(=O)(O)O)P(=O)(O)O` gave an IC50 of 1.7 µM.

test system: HFF; assay: Inhibitory concentration against the growth of Toxoplasma gondii overexpressing FPPS enzyme in human foreskin fibroblast monolayer cells; (control = 0.30 uM, experiment 2); format: functional, cell-based; settings: not given; in short: as §1

Compound `CCCCCCCCCCC(O)(P(=O)(O)O)P(=O)(O)O` has an IC50 of 1.2 µM.

test system: KB; assay: Lethal dose required to inhibit the growth of human KB (nasopharyngeal carcinoma) cell line; format: functional; settings: read-out: LD50 (the source's name)

Point of comparison: `O=P(O)(O)C(O)(Cc1cccnc1)P(=O)(O)O` [RISEDRONIC ACID], CC50 255 µM. Against it:
- O=P(O)(O)C(NC1CCCC1)P(=O)(O)O [(CYCLOPENTYLAMINO)METHYLENEDIPHOSPHONIC ACID] — 2.5-fold higher, 629 µM
- CCCCCCCCCCC(O)(P(=O)(O)O)P(=O)(O)O — higher, > 826 µM
- O=P(O)(O)C(Nc1cccnc1)P(=O)(O)O — 3.1-fold higher, 782 µM
- O=P(O)(O)C(N(C1CCCCC1)C1CCCCC1)P(=O)(O)O [(DICYCLOHEXYLAMINO)METHYLENEDIPHOSPHONIC ACID] — higher, > 844 µM
- O=P(O)(O)C(O)(CC1=NC=NC1)P(=O)(O)O — 6.2-fold lower, 41 µM
- CCCCCCCC(O)(P(=O)(O)O)P(=O)(O)O — within 1.5-fold, 302 µM
- CCCCCN(C)CCC(O)(P(=O)(O)O)P(=O)(O)O [IBANDRONIC ACID] — 25-fold lower, 10.4 µM
- O=P(O)(O)C(NC1CCC1)P(=O)(O)O [(CYCLOBUTYLAMINO)METHYLENEDIPHOSPHONIC ACID] — within 1.5-fold, 260 µM
- CCCCCCC(O)(P(=O)(O)O)P(=O)(O)O — 2.4-fold lower, 107 µM

test system: not listed separately; assay: In vitro inhibitory concentration against the growth of Toxoplasma gondii in human foreskin fibroblast monolayer cells (HFF cells); format: functional, cell-based; settings: not given
In short: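 T. gondii 2F clone tachyzoites expressing β-galactosidase, kept in HFF in DMEM with 10% FBS, 2 mM glutamine and 1 mM pyruvate. Confluent HFF monolayers were given serially diluted drug in medium, then 10^4 filtered, needle-passed tachyzoites/mL, and held 48 h at 37 °C. Cells were lysed at 50 °C, and CPRG turnover was read at 570 nm. IC50 came from a hyperbolic fit of % inhibition against concentration.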

Point of comparison: `O=P(O)(O)C(O)(Cn1cnc2ccccc21)P(=O)(O)O`, IC50 4.5 µM. Against it:
- Cc1csc(NC(P(=O)(O)O)P(=O)(O)O)n1 — 6.9-fold higher, 30.9 µM
- O=P(O)(O)C(Sc1ccccn1)P(=O)(O)O — 11-fold higher, 51.2 µM
- CN(Cc1ccccc1)C(P(=O)(O)O)P(=O)(O)O — 17-fold higher, 76.7 µM
- CCC(C)NC(P(=O)(O)O)P(=O)(O)O (configuration not stated) — 36-fold higher, 164 µM
- CCc1cccc(NC(P(=O)(O)O)P(=O)(O)O)n1 — 48-fold higher, 218 µM
- CC(C)c1cccc(NC(P(=O)(O)O)P(=O)(O)O)c1 — 36-fold higher, 160 µM
- O=P(O)(O)C(O)(Cc1cnc2ccccn12)P(=O)(O)O [MINODRONIC ACID] — 2.4-fold lower, 1.88 µM
- CC1CCCCN1C(P(=O)(O)O)P(=O)(O)O (configuration not stated) — 29-fold higher, 132 µM
- C[C@H](NC(P(=O)(O)O)P(=O)(O)O)c1cccc2ccccc12 — 12-fold higher, 55.1 µM
- CC(C)(C)c1cccc(NC(P(=O)(O)O)P(=O)(O)O)c1 — 35-fold higher, 157 µM
- O=P(O)(O)C(Nc1cccc(Cc2ccccc2)c1)P(=O)(O)O — 12-fold higher, 56.2 µM
- O=[N+]([O-])c1cccc(CC(O)(P(=O)(O)O)P(=O)(O)O)c1 — 11-fold higher, 47.9 µM
- O=P(O)(O)C(Nc1ccc(Cl)cc1Cl)P(=O)(O)O [2,4-DICHLOROPHENYLAMINOMETHYLENEBISPHOSPHONIC ACID] — 34-fold higher, 154 µM
- O=P(O)(O)C(NC1CCCC1)P(=O)(O)O [(CYCLOPENTYLAMINO)METHYLENEDIPHOSPHONIC ACID] — 15-fold higher, 68.4 µM
- NCCCC(O)(P(=O)(O)O)P(=O)(O)O [ALENDRONIC ACID] — 24-fold higher, 109 µM
- CCCCCCCCCCC(O)(P(=O)(O)O)P(=O)(O)O — 16-fold lower, 0.28 µM
- O=P(O)(O)C(Nc1cccnc1)P(=O)(O)O — 9.3-fold higher, 42 µM
- O=P(O)(O)C(N(C1CCCCC1)C1CCCCC1)P(=O)(O)O [(DICYCLOHEXYLAMINO)METHYLENEDIPHOSPHONIC ACID] — 9.4-fold higher, 42.1 µM
- O=P(O)(O)C(O)(CC1=NC=NC1)P(=O)(O)O — within 1.5-fold, 6.7 µM
- Cc1ccnc(N(Cc2ccccc2)C(P(=O)(O)O)P(=O)(O)O)c1 — 50-fold higher, 226 µM
- C[C@@H](NC(P(=O)(O)O)P(=O)(O)O)c1cccc2ccccc12 — 14-fold higher, 63.2 µM
- O=P(O)(O)C(O)(Cc1cccnc1)P(=O)(O)O [RISEDRONIC ACID] — 1.9-fold lower, 2.4 µM
- CCCCCCCC(O)(P(=O)(O)O)P(=O)(O)O — 3.1-fold higher, 13.8 µM
- CCCCCN(C)CCC(O)(P(=O)(O)O)P(=O)(O)O [IBANDRONIC ACID] — 12-fold higher, 54.9 µM
- O=P(O)(O)C(O)(Cc1cccc2ccccc12)P(=O)(O)O — 15-fold higher, 68.8 µM
- O=P(O)(O)C(NC1CCC1)P(=O)(O)O [(CYCLOBUTYLAMINO)METHYLENEDIPHOSPHONIC ACID] — 27-fold higher, 121 µM
- Cc1cccc(CC(O)(P(=O)(O)O)P(=O)(O)O)c1 — 8.1-fold higher, 36.4 µM
- CCCCCCC(O)(P(=O)(O)O)P(=O)(O)O — 5.6-fold higher, 25.3 µM
- CCCCCCCCC(O)(P(=O)(O)O)P(=O)(O)O — 1.9-fold lower, 2.38 µM
